Publication PMC5084670 (Cancer Science, 2016)
Marks after values point to notes of the source that are not given here.

Test: Phase I dose-escalation study: safety, adverse events
Format: in vivo, human
In short: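 Oral test compound was given once daily in 28-day cycles after a 7-day single-dose run-in, in Japanese and Hong Kong/Taiwan groups escalated separately. Toxicity was graded by CTCAE v3.0 using laboratory tests, physical examination, vital signs, weight and periodic ECG. DLTs were grade 3–4 events over the run-in plus cycle 1. MTD was set by an adaptive Bayesian logistic regression model with overdose control.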

[1] = group 1, 400 mg q.d. (n = 12), All grades
[2] = group 1, 400 mg q.d. (n = 12), Grade 3
[3] = group 1, 400 mg q.d. (n = 12), Grade 4
[4] = group 1, 600 mg q.d. (n = 9), All grades
[5] = group 1, 600 mg q.d. (n = 9), Grade 3
[6] = group 1, 600 mg q.d. (n = 9), Grade 4
[7] = group 1, All patients (n = 21), All grades
[8] = group 1, All patients (n = 21), Grade 3
[9] = group 1, All patients (n = 21), Grade 4
[10] = group 2, 400 mg q.d. (n = 12), All grades

SMILES: Cc1c(C(=O)Nc2ccc(N3C[C@@H](C)O[C@@H](C)C3)nc2)cccc1-c1ccc(OC(F)(F)F)cc1 [Sonidegib]
- Maximum CK level (a patient receiving 600 mg): 40 400 IU/L
- Myoglobin level at maximum CK level (a patient receiving 600 mg): 5320 ng/mL
- Deaths (both groups): no deaths were reported
- Recommended dose (RD) (both groups, East Asian patients): 400 mg q.d.
- Changes in electrocardiogram parameters (during the course of treatment): No clinically significant changes
- Recommended dose (RD) (group 1 (Japanese)): 400 mg q.d.
- Grade 3 /4 Creatine kinase elevation during all study period (group 1 (Japanese), 400 mg qd, N = 12): 2 (17) ^† n (%)
- Grade 3 /4 Creatine kinase elevation during all study period (group 1 (Japanese), 600 mg qd, N = 9): 5 (56) ^† n (%)
- Grade 3 /4 Creatine kinase elevation during all study period (group 1 (Japanese), All patients, N = 21): 7 (33) n (%)
- DLT in cycle 1 (creatine kinase elevation) (group 1, 400 mg): single DLT
- Alopecia (drug-related adverse event) [1]: 2 (17) n (%)
- Blood creatine kinase increased (drug-related adverse event) [1]: 2 (17) n (%)
- Decreased level of consciousness (drug-related adverse event) [1]: 0 (0) n (%)
- Dysgeusia (drug-related adverse event) [1]: 1 (8) n (%)
- Fatigue (drug-related adverse event) [1]: 2 (17) n (%)
- Hepatic function abnormal (drug-related adverse event) [1]: 2 (17) n (%)
- Hyperglycemia (drug-related adverse event) [1]: 0 (0) n (%)
- Lymphopenia (drug-related adverse event) [1]: 0 (0) n (%)
- Muscle spasms (drug-related adverse event) [1]: 1 (8) n (%)
- Muscle weakness (drug-related adverse event) [1]: 0 (0) n (%)
- Myalgia (drug-related adverse event) [1]: 2 (17) n (%)
- Myoglobin blood increased (drug-related adverse event) [1]: 0 (0) n (%)
- Nausea (drug-related adverse event) [1]: 1 (8) n (%)
- Rhabdomyolysis (drug-related adverse event) [1]: 1 (8) n (%)
- Alopecia (drug-related adverse event) [2]: 0 (0) n (%)
- Blood creatine kinase increased (drug-related adverse event) [2]: 1 (8) n (%)
- Decreased level of consciousness (drug-related adverse event) [2]: 0 (0) n (%)
- Dysgeusia (drug-related adverse event) [2]: 0 (0) n (%)
- Fatigue (drug-related adverse event) [2]: 0 (0) n (%)
- Hepatic function abnormal (drug-related adverse event) [2]: 1 (8) n (%)
- Hyperglycemia (drug-related adverse event) [2]: 0 (0) n (%)
- Lymphopenia (drug-related adverse event) [2]: 0 (0) n (%)
- Muscle spasms (drug-related adverse event) [2]: 0 (0) n (%)
- Muscle weakness (drug-related adverse event) [2]: 0 (0) n (%)
- Myalgia (drug-related adverse event) [2]: 0 (0) n (%)
- Myoglobin blood increased (drug-related adverse event) [2]: 0 (0) n (%)
- Nausea (drug-related adverse event) [2]: 0 (0) n (%)
- Rhabdomyolysis (drug-related adverse event) [2]: 0 (0) n (%)
- Alopecia (drug-related adverse event) [3]: 0 (0) n (%)
- Blood creatine kinase increased (drug-related adverse event) [3]: 0 (0) n (%)
- Decreased level of consciousness (drug-related adverse event) [3]: 0 (0) n (%)
- Dysgeusia (drug-related adverse event) [3]: 0 (0) n (%)
- Fatigue (drug-related adverse event) [3]: 0 (0) n (%)
- Hepatic function abnormal (drug-related adverse event) [3]: 0 (0) n (%)
- Hyperglycemia (drug-related adverse event) [3]: 0 (0) n (%)
- Lymphopenia (drug-related adverse event) [3]: 0 (0) n (%)
- Muscle spasms (drug-related adverse event) [3]: 0 (0) n (%)
- Muscle weakness (drug-related adverse event) [3]: 0 (0) n (%)
- Myalgia (drug-related adverse event) [3]: 0 (0) n (%)
- Myoglobin blood increased (drug-related adverse event) [3]: 0 (0) n (%)
- Nausea (drug-related adverse event) [3]: 0 (0) n (%)
- Rhabdomyolysis (drug-related adverse event) [3]: 1 (8) n (%)
- Additional patients with grade 3 or 4 CK elevation after cycle 1 (group 1, 600 mg): four
- DLT in cycle 1 (creatine kinase elevation) (group 1, 600 mg): single DLT
- Alopecia (drug-related adverse event) [4]: 2 (22) n (%)
- Blood creatine kinase increased (drug-related adverse event) [4]: 5 (56) n (%)
- Decreased level of consciousness (drug-related adverse event) [4]: 1 (11) n (%)
- Dysgeusia (drug-related adverse event) [4]: 2 (22) n (%)
- Fatigue (drug-related adverse event) [4]: 2 (22) n (%)
- Hepatic function abnormal (drug-related adverse event) [4]: 3 (33) n (%)
- Hyperglycemia (drug-related adverse event) [4]: 1 (11) n (%)
- Lymphopenia (drug-related adverse event) [4]: 1 (11) n (%)
- Muscle spasms (drug-related adverse event) [4]: 1 (11) n (%)
- Muscle weakness (drug-related adverse event) [4]: 1 (11) n (%)
- Myalgia (drug-related adverse event) [4]: 4 (44) n (%)
- Myoglobin blood increased (drug-related adverse event) [4]: 1 (11) n (%)
- Nausea (drug-related adverse event) [4]: 2 (22) n (%)
- Rhabdomyolysis (drug-related adverse event) [4]: 1 (11) n (%)
- Alopecia (drug-related adverse event) [5]: 0 (0) n (%)
- Blood creatine kinase increased (drug-related adverse event) [5]: 2 (22) n (%)
- Decreased level of consciousness (drug-related adverse event) [5]: 0 (0) n (%)
- Dysgeusia (drug-related adverse event) [5]: 0 (0) n (%)
- Fatigue (drug-related adverse event) [5]: 0 (0) n (%)
- Hepatic function abnormal (drug-related adverse event) [5]: 1 (11) n (%)
- Hyperglycemia (drug-related adverse event) [5]: 1 (11) n (%)
- Lymphopenia (drug-related adverse event) [5]: 1 (11) n (%)
- Muscle spasms (drug-related adverse event) [5]: 0 (0) n (%)
- Muscle weakness (drug-related adverse event) [5]: 1 (11) n (%)
- Myalgia (drug-related adverse event) [5]: 0 (0) n (%)
- Myoglobin blood increased (drug-related adverse event) [5]: 1 (11) n (%)
- Nausea (drug-related adverse event) [5]: 0 (0) n (%)
- Rhabdomyolysis (drug-related adverse event) [5]: 1 (11) n (%)
- Alopecia (drug-related adverse event) [6]: 0 (0) n (%)
- Blood creatine kinase increased (drug-related adverse event) [6]: 2 (22) n (%)
- Decreased level of consciousness (drug-related adverse event) [6]: 1 (11) n (%)
- Dysgeusia (drug-related adverse event) [6]: 0 (0) n (%)
- Fatigue (drug-related adverse event) [6]: 0 (0) n (%)
- Hepatic function abnormal (drug-related adverse event) [6]: 1 (11) n (%)
- Hyperglycemia (drug-related adverse event) [6]: 0 (0) n (%)
- Lymphopenia (drug-related adverse event) [6]: 0 (0) n (%)
- Muscle spasms (drug-related adverse event) [6]: 0 (0) n (%)
- Muscle weakness (drug-related adverse event) [6]: 0 (0) n (%)
- Myalgia (drug-related adverse event) [6]: 0 (0) n (%)
- Myoglobin blood increased (drug-related adverse event) [6]: 0 (0) n (%)
- Nausea (drug-related adverse event) [6]: 0 (0) n (%)
- Rhabdomyolysis (drug-related adverse event) [6]: 0 (0) n (%)
- Alopecia (drug-related adverse event) [7]: 4 (19) n (%)
- Blood creatine kinase increased (drug-related adverse event) [7]: 7 (33) n (%)
- Decreased level of consciousness (drug-related adverse event) [7]: 1 (5) n (%)
- Dysgeusia (drug-related adverse event) [7]: 3 (14) n (%)
- Fatigue (drug-related adverse event) [7]: 4 (19) n (%)
- Hepatic function abnormal (drug-related adverse event) [7]: 5 (24) n (%)
- Hyperglycemia (drug-related adverse event) [7]: 1 (5) n (%)
- Lymphopenia (drug-related adverse event) [7]: 1 (5) n (%)
- Muscle spasms (drug-related adverse event) [7]: 2 (10) n (%)
- Muscle weakness (drug-related adverse event) [7]: 1 (5) n (%)
- Myoglobin blood increased (drug-related adverse event) [7]: 1 (5) n (%)
- Nausea (drug-related adverse event) [7]: 3 (14) n (%)
- Rhabdomyolysis (drug-related adverse event) [7]: 2 (10) n (%)
- Alopecia (drug-related adverse event) [8]: 0 (0) n (%)
- Blood creatine kinase increased (drug-related adverse event) [8]: 3 (14) n (%)
- Decreased level of consciousness (drug-related adverse event) [8]: 0 (0) n (%)
- Dysgeusia (drug-related adverse event) [8]: 0 (0) n (%)
- Fatigue (drug-related adverse event) [8]: 0 (0) n (%)
- Hepatic function abnormal (drug-related adverse event) [8]: 2 (10) n (%)
- Hyperglycemia (drug-related adverse event) [8]: 1 (5) n (%)
- Lymphopenia (drug-related adverse event) [8]: 1 (5) n (%)
- Muscle spasms (drug-related adverse event) [8]: 0 (0) n (%)
- Muscle weakness (drug-related adverse event) [8]: 1 (5) n (%)
- Myalgia (drug-related adverse event) [8]: 0 (0) n (%)
- Myoglobin blood increased (drug-related adverse event) [8]: 1 (5) n (%)
- Nausea (drug-related adverse event) [8]: 0 (0) n (%)
- Rhabdomyolysis (drug-related adverse event) [8]: 1 (5) n (%)
- Alopecia (drug-related adverse event) [9]: 0 (0) n (%)
- Blood creatine kinase increased (drug-related adverse event) [9]: 2 (10) n (%)
- Decreased level of consciousness (drug-related adverse event) [9]: 1 (5) n (%)
- Dysgeusia (drug-related adverse event) [9]: 0 (0) n (%)
- Fatigue (drug-related adverse event) [9]: 0 (0) n (%)
- Hepatic function abnormal (drug-related adverse event) [9]: 1 (5) n (%)
- Hyperglycemia (drug-related adverse event) [9]: 0 (0) n (%)
- Lymphopenia (drug-related adverse event) [9]: 0 (0) n (%)
- Muscle spasms (drug-related adverse event) [9]: 0 (0) n (%)
- Muscle weakness (drug-related adverse event) [9]: 0 (0) n (%)
- Myalgia (drug-related adverse event) [9]: 0 (0) n (%)
- Myoglobin blood increased (drug-related adverse event) [9]: 0 (0) n (%)
- Nausea (drug-related adverse event) [9]: 0 (0) n (%)
- Rhabdomyolysis (drug-related adverse event) [9]: 1 (5) n (%)
- Drug-related AE: abnormal hepatic function (group 1, all doses): 24%
- Drug-related AE: fatigue (group 1, all doses): 19%
- Drug-related AE: increase in CK levels (group 1, all doses): 33%
- Drug-related AE: myalgia (group 1, all doses): 29%
- Patients with at least one AE suspected to be related to sonidegib (group 1, n = 18): 86%
- Recommended dose (RD) (group 2 (Chinese/Taiwanese)): 400 mg q.d.
- Grade 3 /4 Creatine kinase elevation during all study period (group 2 (Chinese/Taiwanese), 400 mg qd, N = 12): 2 (17) n (%)
- Grade 3 /4 Creatine kinase elevation during all study period (group 2 (Chinese/Taiwanese), 600 mg qd, N = 8): 1 (13) n (%)
- Grade 3 /4 Creatine kinase elevation during all study period (group 2 (Chinese/Taiwanese), 800 mg qd, N = 4): 2 (50) n (%)
- Grade 3 /4 Creatine kinase elevation during all study period (group 2 (Chinese/Taiwanese), All patients, N = 24): 5 (21) n (%)
- Blood creatine kinase increased (drug-related adverse event) [10]: 6 (50) n (%)
- Decreased appetite (drug-related adverse event) [10]: 0 (0) n (%)
- Diarrhea (drug-related adverse event) [10]: 0 (0) n (%)
- Dizziness (drug-related adverse event) [10]: 0 (0) n (%)
